This is a sample that favours compounds with a hit; in the whole collection about 2.3% have one here.
Arbovirus inh: antivirals against arbovirus infection, primary screen, cell-based, full library, 10K replicate subset; arbovirus infection cell-based antiviral screen; inhibition, % at 10 µM; 0.37% of 200,000 active; in the data active means inhibition above about 30%
ABCG2 inh: ABCG2 efflux pump inhibitors, primary screen, multiplex with ABCB1, IgMXP3 cells, flow cytometry | JC-1 efflux | AID 1325, 2008 | inhibition, % at 6.6 µM | 0.1% of 190,000 active | Broad substrate specificity ATP-binding cassette transporter ABCG2 (Homo sapiens), Q9UNQ0;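 active means inhibition above 80%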;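 further: 0% = DMSO and 100% = nicardipine control wells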
Target sequence (Q9UNQ0 whole entry, looked up): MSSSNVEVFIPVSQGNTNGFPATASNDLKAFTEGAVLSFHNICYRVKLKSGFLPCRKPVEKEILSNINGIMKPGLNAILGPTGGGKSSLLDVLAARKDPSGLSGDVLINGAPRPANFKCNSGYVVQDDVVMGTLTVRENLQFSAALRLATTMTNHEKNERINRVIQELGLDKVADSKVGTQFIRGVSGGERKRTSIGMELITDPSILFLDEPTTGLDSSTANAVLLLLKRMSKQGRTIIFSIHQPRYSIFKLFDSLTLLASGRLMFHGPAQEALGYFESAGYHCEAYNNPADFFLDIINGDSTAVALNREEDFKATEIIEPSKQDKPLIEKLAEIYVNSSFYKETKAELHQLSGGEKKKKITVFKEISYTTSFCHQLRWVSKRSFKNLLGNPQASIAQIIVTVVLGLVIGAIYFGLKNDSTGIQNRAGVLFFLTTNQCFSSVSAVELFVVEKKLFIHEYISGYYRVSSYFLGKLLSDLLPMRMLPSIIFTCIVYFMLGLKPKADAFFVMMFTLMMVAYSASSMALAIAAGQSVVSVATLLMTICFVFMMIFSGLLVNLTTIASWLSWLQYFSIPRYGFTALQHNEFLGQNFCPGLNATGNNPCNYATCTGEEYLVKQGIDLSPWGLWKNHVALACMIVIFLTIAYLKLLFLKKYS
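Test system: IgMXP3 cells (ABCG2) mixed with DDAO far-red-labelled CCRF-Adr cells (ABCB1). Reagent: JC-1 transporter substrate. Compound dosing: single test compound dose, 6.6 µM final. Times: 10 min compound exposure, 25 °C. Detection: flow cytometry of retained JC-1 fluorescence. Read-out basis: efflux inhibition in percent versus controls. Controls: nicardipine and DMSO wells.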
RAM inhibit: inhibitors of the yeast RAM network, primary screen, dse1pr::URA3 reporter, 5-FOA selection; S. cerevisiae dse1pr::URA3 reporter, 5-FOA growth OD615, 2 d; analog-sensitive cbk1-as2 kinase mutant strain; inhibition, % at 50 µM; 1.8% of 190,000 active;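 active means inhibition above a set limit, 3 SD over mean compound inhibition, cut at about 8.4% in these data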;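 further: 0% = DMSO-only wells with no growth and 100% = 10 µM 1-NA-PP1 full growth; inhibition rescues growth on 5-FOA so higher OD means more RAM inhibition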
ABCB1 block: ABCB1 efflux pump inhibitors, primary screen, cell-based, multiplex, flow cytometry, ABCG2 counter-screen | CCRF-Adr cells, JC-1 efflux | ATP-dependent translocase ABCB1 (Homo sapiens), P08183 | AID 1326, 2008 | 0.067% of 190,000 active | inhibition, % at 6.6 µM; in the data active means inhibition above about 40%;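 further: 0% = vehicle and 100% = reference inhibitor; higher value means more JC-1 retained so stronger ABCB1 efflux block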
Active calls of the source: *.

SMILES | Arbovirus inh | ABCG2 inh | RAM inhibit | ABCB1 block
CCc1cc(C(=O)c2ccc(C)cc2)c(NC(=O)CCl)s1 | -46 | 2 | 9.2* | 0
CN(C)c1ccc(N=Nc2ccccc2C(=O)OCC(=O)N(C)C2CCCCC2)cc1 | 13 | 13 | 2 | 3
COc1ccc(-n2c(C)c(C(C)=O)c3cc(OCC(N)=O)ccc32)cc1 | -6 | 0 | 8.8* | 0
CC(C)CC(C(=O)NC(=O)NCc1ccccc1)N1C(=O)c2ccccc2C1=O (stereo not drawn) | -2 | 63 | 2 | 2
Cc1cccc(C(=O)NNC(=O)c2ccccc2)c1 | 4 | 1 | 2 | 0
COc1cccc(C2CC(c3cccs3)=NN2C(=O)CSc2nc3c(cnn3-c3ccc(F)cc3)c(=O)[nH]2)c1OC (stereo not drawn) | 2 | 5 | 11* | 2
Nc1c(C(=O)NCc2ccc3c(c2)OCO3)c2nc3ccccc3nc2n1CCCN1CCOCC1 | -34 | 8 | 9.8* | 2
COc1ccc(NS(=O)(=O)c2cc(NC(=O)/C=C/c3ccccc3OC)ccc2N2CCCCC2)cc1 | -4 | -7 | 11* | -1
O=C(N=Nc1ccc(NOC(=O)c2ccccc2Br)cc1)c1ccccc1O | -24 | -9 | 11* | -1
CC(=O)Nc1ccc(S(=O)(=O)N(C)CC(=O)OCC(=O)NC(C)C23CC4CC(CC(C4)C2)C3)cc1 (stereo not drawn) | 3 | 27 | 0 | 1
COc1ccccc1N1C(C)=CC(=C(C#N)c2nc3ccccc3s2)C=C1C | -7 | -7 | 8.5* | 0
C=CCn1c(Cc2ccccc2)nnc1SCc1nc2ccccc2c(=O)[nH]1 | 2 | 5 | 0 | 1
COc1ccc(-n2c(COc3ccc(Cl)cc3)nnc2SCc2ccc(C#N)cc2)cc1 | -13 | 9 | 8 | 2
N/C(Cc1ccc([N+](=O)[O-])cc1)=N\OC(=O)COc1cccc2ccccc12 | 17 | 2 | 10* | 0
CNc1cc(N2CCN(S(=O)(=O)N(C)C)CC2)ccc1[N+](=O)[O-] | 5 | 23 | 0 | 0
Cn1cc(CN(CCO)Cc2cccs2)c(-c2cccc(Cl)c2)n1 | -11 | 10 | 2 | 1
CS(=O)(=O)N1N=C(c2ccc(Br)cc2)CC1c1cccs1 (stereo not drawn) | 14 | 2 | 2 | 1
CCN1CCN(c2nc(-c3ccccn3)nc3ccccc23)CC1 | -11 | 1 | 1 | 1
CCOC(=O)Cc1csc(N(C)C)n1 | 9 | 7 | 2 | 0
Cc1cc(SCC(=O)OCC(=O)NC(C)c2ccccc2)c(C)cc1Br (stereo not drawn) | 5 | 3 | 10* | 1
Cc1c(Cl)c([N+](=O)[O-])nn1CCCC(=O)Nc1c(C)n(C)n(-c2ccccc2)c1=O | 8 | 2 | 1 | 1
CC(=O)c1c(C)oc2ccc(N(C(=O)C3CCCCC3)S(=O)(=O)c3cc([N+](=O)[O-])ccc3C)cc12 | 18 | 5 | 9.7* | 2
Cc1cccc2c1N(CCCOc1ccccc1)C(=O)C2=O | 1 | 12 | -1 | 1
CC(C)(C)C1CCc2c(sc(NC(=O)C3CC=CCC3C(=O)O)c2C#N)C1 (stereo not drawn) | 36* | 1 | 3 | 1
Cc1noc(C)c1CSc1nnc(-c2c[nH]c3ccccc23)n1-c1ccc(Cl)cc1 | -3 | 1 | 9.4* | 0
SMILES | Arbovirus inh | ABCG2 inh | RAM inhibit | ABCB1 block
CCOC(=O)c1sc(NC(=O)c2cccc(S(=O)(=O)N(CC)CC)c2)cc1C | -16 | 1 | 10* | 0
Cc1nc2c(c3c1[nH]c1ccccc13)C(O)CC(C)(C)C2 (stereo not drawn) | 54* | 1 | 0 | 0
Cc1cc(C(=O)COC(=O)c2ccc(O)cc2)c(C)n1Cc1ccco1 | 2 | 6 | 6 | 2
CCOC(=O)N1CCN(Cc2ccc(F)cc2F)CC1 | 1 | 0 | 2 | 0
O=C(NCC1CCCO1)C(c1cccs1)N(C(=O)c1ccc(-c2ccccc2)[nH]1)C1CCCC1 (stereo not drawn) | 7 | 6 | 2 | 3
CC1(C)CC(=O)C2=C(C1)N(CC1CCCO1)C(=O)C2(O)C(F)(F)F (stereo not drawn) | 9 | 2 | 2 | 1
O=S(=O)(N/N=C\c1ccc(-c2ccccc2Cl)o1)c1ccccc1 | -8 | 1 | 10* | 0
Cc1csc(NC(=O)c2ccc(C)c(S(=O)(=O)N3CCCCC3)c2)n1 | 31* | -7 | -1 | -3
COC(=O)c1ccc(C(=O)OC)c(NC(=O)CSCc2ccccc2Br)c1 | 1 | 11 | 11* | 1
Cc1ccn2c(/C=N/OCc3ccc(F)cc3)c(-c3ccc(Cl)cc3)nc2c1 | -1 | 45 | 9.7* | 5
C=CCSc1nc2sc3c(c2c(=O)n1CC=C)CCc1ccccc1-3 | 18 | 24 | -1 | 0
O=C(Nc1ccc2oc(-c3ccncc3)nc2c1)c1c(F)c(F)c(F)c(F)c1F | 4 | 7 | 6 | 0
Cc1cc(C=C2C(=O)c3ccccc3C2=O)c(C)n1-c1cccc(C(=O)O)c1 | 21 | -1 | 8.8* | -1
O=C(CSCc1ccccc1)Nc1ccc2c(c1)OCO2 | -5 | 26 | 1 | 1
C/C(=N\Nc1nc2ccccc2[nH]1)c1ccc2c(c1)OCO2 | 36* | 13 | 5 | 2
CCn1ncc(Br)c1C(=O)Nc1cc(C(=O)OC)ccc1C(=O)OC | -1 | 1 | 8.5* | 0
CC(C)(Oc1ccc(Cl)cc1)C(=O)NC1=NN(c2ccccc2)C(=O)C1 | 35* | -4 | 1 | 0
Cc1ccc(NC(=O)c2cncc(Br)c2)c(O)c1 | 39* | 7 | -1 | 0
C/C=C(/C)C(=O)OC(C)(C)[C@@H]1Cc2c(ccc3ccc(=O)oc23)O1 | -4 | 2 | 2 | 1
CCC1=NN2C(=N)/C(=C\c3cccn3-c3c(C)cccc3C)C(=O)N=C2S1 | 31* | 1 | 2 | 0
O=[N+]([O-])c1ccc(-c2cnc(SC(c3ccccc3)c3ccccc3)[nH]2)cc1 | 10 | 8 | 9.5* | 0
CC(C)(C)N(Cc1ccccc1)C(=O)CSc1nnc(CNc2ccc(F)cc2)o1 | -10 | 2 | 8.6* | 1
COc1ccccc1N1C(=O)c2ccc(C(=O)Nc3nccs3)cc2C1=O | 5 | 16 | 6 | 0
O=C(O)c1cccc(NC(=O)c2ccc(Cl)c(S(=O)(=O)N3CCCCCC3)c2)c1 | 2 | -6 | 9.7* | -1
COc1ccc(C(=O)OCCOc2ccccc2C(C)=O)c(O)c1 | -6 | 9 | 11* | 1
SMILES | Arbovirus inh | ABCG2 inh | RAM inhibit | ABCB1 block
CN1c2ccccc2C(O)=C(C(=S)Nc2ccc(F)c(Cl)c2)S1(=O)=O | 9 | 3 | 6 | 0
CCCCNC(=S)N/N=C1\C(=O)c2cccc3cccc1c23 | 5 | 14 | 9.1* | -1
CC(=O)c1ccc(N=Cc2c(O)n(-c3cc(Cl)ccc3N3CCOCC3)c(=O)c3ccccc23)cc1 | -24 | -1 | 8.6* | 0
COc1ccc(Cc2nc(C(=O)Nc3ccc(Cl)cc3)cs2)cc1 | 0 | 1 | 8.8* | 0
CCCCC1S/C(=N/N=C/c2ccco2)NC1=O (stereo not drawn) | 0 | 9 | 3 | 1
Cc1ccc(N2C(=O)C3C(C2=O)N2C(c4cccs4)C4C(=O)N(c5ccc(C)cc5)C(=O)C4N2C3c2cccs2)cc1 (stereo not drawn) | 3 | 0 | 8.6* | 1

High-throughput results (PubChem)
